Assay results published in ChEMBL document CHEMBL1141749, “Nitrogen-containing compounds from Salvia miltiorrhiza” (2005).

Key:
Type in all cases: functional
Details in all cases: for CC50: read-out: CD50 (the source's name)
HepG2 = test: Cytotoxicity against human HepG2 cells by MTT assay
Method in brief: (§1)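 MTT colorimetric read-out. The value is reported as CD50.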

OVCAR-3 = test: Cytotoxicity against human OVCAR-3 cells by MTT assay; method in brief: as §1
HeLa = test: Cytotoxicity against human HeLa cells by MTT assay; method in brief: as §1

| SMILES | CC50 (HepG2) | CC50 (OVCAR-3) | CC50 (HeLa) | Activity (HepG2) | Activity (OVCAR-3) | Activity (HeLa) |
| --- | --- | --- | --- | --- | --- | --- |
| CC(C)C1=Cc2ccc3c4c([nH]c(c24)C1=O)C(=O)CC3(C)C [SALVIADIONE] | 137 µM | 169 µM | 178 µM |  |  |  |
| Cc1nc2c(o1)c1c3c(ccc1c1occ(C)c21)C(C)(C)CCC3 [NEOSALVIANEN] | 59.2 µM | 74.6 µM | 63.9 µM |  |  |  |
| Cc1coc2c1C(=O)C(=O)c1c-2ccc2c1CCCC2(C)C [TANSHINONE IIA] | 26.5 µM | 9.52 µM | 8.5 µM |  |  |  |
| C[C@H]1COC2=C1C(=O)C(=O)c1c2ccc2c1CCCC2(C)C [CRYPTOTANSHINONE] | 29.7 µM | 9.12 µM | 17.2 µM |  |  |  |
| Cc1nc2c3c(c4ccc5c(c4c2o1)CCCC5(C)C)OCC3C (stereo unspecified) | 121 µM | 126 µM | 108 µM |  |  |  |
| Cc1nc2c(o1)c1c(C)coc1c1ccc3c(c12)CCCC3(C)C [SALVIANEN] | 30.4 µM | 39.5 µM | 32.3 µM | Dose-dependent effect | Dose-dependent effect | Dose-dependent effect |
